Laboratory results reported in publication PMC4633329 (Chemistry and physics of lipids, 2015).
Converted amounts (≈) assume the structure as drawn. “And” between values parts separate entries of the source, which are not always exact repeats. Equal entries are not always repeated. Where two headings read alike, the source gives them in different places.

Assays:
[1] = OA solubility from NMR visible EFG; assay type: physicochemical
[2] = target: Mb (Equus caballus, UniProt P68082); test: Optical spectra; set-up: species or system horse
[3] = in the cell, cited from earlier work
[4] = pK of OA by NMR pH titration; assay type: physicochemical; settings: 0.8 mM OA, 35 °C, 1H NMR, referenced to peak position at pH 12.14
[5] = target: FABP; settings: read-out: Dissociation Constant KFABP; flux model input; ref [15]; [45]; cited from earlier work
[6] = cited from earlier work
[7] = target: MbCN (Equus caballus, UniProt P68082); test: 1H NMR titration of MbCN with OA; assay type: binding, horse
Method in brief: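 Horse metMb converted to MbCN with 5-fold excess KCN in 30mM Tris, 1mM EDTA, pH 7.4. OA stock (10 or 100mM, pH 8.5, 65°C) added to 0.2-0.8 mM MbCN at 35°C (OA:Mb up to 60:1). 1H NMR at 600 MHz, 35°C, Watergate, 10% D2O, TSP reference. Heme methyl intensity loss fitted to a specific plus non-specific 2-site model by Marquardt-Levenberg regression.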

[8] = target: MbCO; settings: read-out: MbCO-PA Kd; ref [47]; [48]; cited from earlier work
[9] = test system: deoxy Mb; settings: ref [47]; [48]; cited from earlier work
[10] = target: MbCN; settings: read-out: MbCN-PA Kd; ref [47]; [48]; cited from earlier work
[11] = test system: Mb; settings: 25:1 ratio of SDS to Mb; ref [50]; cited from earlier work

Chain of Mb (Equus caballus, UniProt P68082) (P68082 whole entry): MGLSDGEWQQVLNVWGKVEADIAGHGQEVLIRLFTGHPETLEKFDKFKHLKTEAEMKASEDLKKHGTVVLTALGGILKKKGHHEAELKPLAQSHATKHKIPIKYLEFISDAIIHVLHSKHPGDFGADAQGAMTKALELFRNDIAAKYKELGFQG
Chain of MbCN (Equus caballus, UniProt P68082) (P68082 whole entry): as above

CCCCCCCC/C=C\CCCCCCCC(=O)O [OA, oleic acid]
Solubility ([1]; 0.8mM MbCN in Tris, pH 7.4 35°C, 0.0904g/100g total OA added): 7.03×10^−2 g/100g | Solubility ([1]; 10.8mM MbCN in phosphate, pH 7.4 35°C, 0.0904g/100g total OA added): 6.59×10^−2 g/100g | Solubility ([1]; 30 mM Tris buffer, 35 °C, pH 7.4, aqueous buffer, kinetic from dmso stock): 1430 µM (≈ 404 µg/mL) | Solubility ([1]; 30 mM Tris buffer, 35 °C, pH 12, aqueous buffer, kinetic from dmso stock): 2990 µM (≈ 845 µg/mL) | Solubility ([1]; 30 mM Tris buffer, pH 7.4 35°C, 0.0904g/100g total OA added): 4.04×10^−2 g/100g | Solubility ([1]; 30 mM Tris buffer, pH 12 35°C, 0.0904g/100g total OA added): 8.45×10^−2 g/100g | Solubility ([1]; 100 mM phosphate buffer, 35 °C, pH 7.4, aqueous buffer, kinetic from dmso stock): 1260 µM (≈ 356 µg/mL) | Solubility ([1]; 100 mM phosphate buffer, pH 7.4 35°C, 0.0904g/100g total OA added): 3.56×10^−2 g/100g | hemichrome formation in optical spectra ([2]; OA:Mb of 5:1 to 50:1): do not detect any signs of hemichrome formation | reduction in Soret band intensity ([2]; OA:Mb of 50:1): 5% | Soret band position ([2]; OA:Mb of 50:1, shifts from 422): 420 nm | perturbation of Mb Soret band at 422 nm ([2]; OA:Mb ratio up to 5:1): no significant perturbation | reduction in Soret band intensity ([2]; OA:Mb ratios 20:1 to 50:1): < 5% | Soret band position ([2]; OA:Mb ratios 20:1 to 50:1, 422 nm without OA): 420 nm | metMb signal in optical spectra ([2]; OA:Mb up to 50:1): no detectable metMb signal | Diffusion Constant, Fatty acid (DOA) ([3]; highest reported value, ref [52]): 4.6 × 10^−6 cm^2s^−1 | pK from peak B [4]: 8.22 | pK from peak D [4]: 8.07 | Kd [5]: 0.014 µM | Solubility ([6]; 66 mM phosphate buffer, pH 7.4 at 37°C, ref [53], listed as Oleate): 1.00×10^−6 M and 2.83×10^−5 g/100g | Solubility ([6]; 0.2 M HEPES, pH 7.4 at 37°C, ref [46], listed as Oleate): 6.00×10^−6 M and 1.70×10^−4 g/100g | Solubility ([6]; 95% of ethanol at 20°C, ref [22]): ∞ | Solubility ([6]; Acetone at 20°C, ref [22]): ∞ | Solubility ([6]; Benzene at 20°C, ref [22]): ∞ | Kd ([7]; Dissociation Constant KMb2 (non-specific binding), 2-site model, high OA:Mb): 37000 µM | Kd ([7]; apparent Kd (Kd1, KMb1), specific OA binding to MbCN, heme 8-CH3 signal loss, OA:Mb < 2:1, pH 7.4, 35 °C): 45 µM

CCCCCCCCCCCCCCCC(=O)O [PA, palmitate]
Kd [8]: 39 to 48 µM | PA interaction with deoxy Mb [9]: does not interact specifically or non-specifically | Kd [10]: 43 µM

CCCCCCCCCCCCOS(=O)(=O)[O-].[Na+] [SDS, sodium dodecyl sulfate]
loss of Soret band signal intensity [11]: 25%

B1: Mb: myoglobin; solutions prepared from lyophilized horse heart protein (protein, UniProt P68082 2-154, looked up)
Myoglobin: GLSDGEWQQVLNVWGKVEADIAGHGQEVLIRLFTGHPETLEKFDKFKHLKTEAEMKASEDLKKHGTVVLTALGGILKKKGHHEAELKPLAQSHATKHKIPIKYLEFISDAIIHVLHSKHPGDFGADAQGAMTKALELFRNDIAAKYKELGFQG
Diffusion Constant, Myoglobin (DMb) ([3]; ref [34]): 7.85 × 10^−7 cm^2s^−1
